A short description of assay [1]: Inhibition of CK2.
The subject of assay [2] is LNCaP. The assay can be described thus: Induction of apoptosis in human LNCAP cells assessed as PARP cleavage at 20 uM after 24 hrs by Western blot analysis. Type of assay: functional, cell-based. An outline of the steps: (§1)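 LNCaP cells treated 24 h at 10 or 20 µM, then lysed in RIPA buffer with protease inhibitors and protein measured by Bradford. Extracts (150 µg) run on 7.5% SDS-PAGE and tank-blotted to PVDF. Probed overnight at 4 °C with polyclonal rabbit anti-PARP (1:1000), detected with peroxidase anti-rabbit and chemiluminescence. Full-length and 85 kDa fragment scored.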

Assay [3] relates to LNCaP. Nature of the assay: Antiproliferative activity against human LNCAP cells assessed as decrease in cell viability at 20 uM after 48 hrs by MTT assay. It is filed as functional. An outline of the steps: (§2)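 LNCaP cells grown in RPMI1640 with 10% FBS at 37 °C, 5% CO2. Seeded at 2 × 10^4 cells/500 µl in 24-well plates the day before treatment, then exposed to 10 or 20 µM for 24 or 48 h. MTT was added for a further 1 h, cells lysed and A595 read. Viability given as % of DMSO-treated control. Mean of at least three independent experiments.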
(In general: Tetrazolium assays rely on reduction of a dye to a coloured formazan, in cell work by metabolically active cells.)

Assay [4] deals with LNCaP. The assay can be described thus: Antiproliferative activity against human LNCAP cells assessed as decrease in cell viability at 10 uM after 48 hrs by MTT assay. Type of assay: functional. In short, it runs like this:
as §2

In assay [5] the test system is LNCaP. The assay can be described thus: Antiproliferative activity against human LNCAP cells after 24 to 48 hrs by MTT assay. Type of assay: functional. As to conditions: read-out: LD50 (the source's name). In short, it runs like this: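 LNCaP cells were grown in RPMI1640 with 10% FBS at 37 °C under 5% CO2, and 2 × 10^4 cells/well were seeded the day before treatment. Cells were exposed to 10 or 20 compound for 24 and 48 h. MTT (5 mg/ml) was then added for 1 h, cells were lysed, and A595 was read. Viable cells were expressed as % of DMSO-treated control, mean of ≥3 independent experiments.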

Assay [6] relates to LNCaP. The assay can be described thus: Induction of apoptosis in human LNCAP cells assessed as PARP cleavage at 10 uM after 24 hrs by Western blot analysis. Type of assay: functional, cell-based. In short, it runs like this: as §1
Assay [7] deals with LNCaP. Nature of the assay: Induction of apoptosis in human LNCAP cells assessed as PARP cleavage after 24 hrs by Western blot analysis. It is filed as functional, cell-based. An outline of the steps:
as §1
A general note: In western blotting, separated proteins are transferred to a membrane and probed.

Assay [8] relates to LNCaP. Nature of the assay: Antiproliferative activity against human LNCAP cells after 24 by MTT assay. Type of assay: functional. As to conditions: read-out: LD50 (the source's name). In short, it runs like this:
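LNCaP cells were grown in RPMI1640 with 10% FBS at 37 °C under 5% CO2, and 2 × 10^4 cells/well were seeded the day before. Cells were treated with 3–10 µM for 24 h. MTT (5 mg/ml) was then added for 1 h, cells were lysed, and absorbance was read at 595 nm. Viability was expressed as % of DMSO control. LD50 was calculated by curve fitting, mean of ≥3 independent experiments.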

The test system of assay [9] is LNCaP. The assay can be described thus: Antiproliferative activity against human LNCAP cells assessed as decrease in cell viability at 10 to 20 uM after 24 to 48 hrs by MTT assay. It is filed as functional, cell-based. In short, it runs like this: as §2
Assay [10] can be described thus: Inhibition of rat liver CK2 using RRRADDSDDDDD as substrate.

By Ki is commonly meant a dissociation constant, usually derived from enzyme kinetics or from competition with a known ligand. A higher Ki goes with lower affinity. As a reminder, the IC50 is the concentration at which inhibition is half-maximal. A lower IC50 goes with greater potency in that assay.

Molecules are shown by their SMILES. The source made the active and inactive calls. The calls are words filed in the database; no cut-off is given here. Bounds are passed on as bounds.

In turn, `CN(C)c1nc2c(Br)c(Br)c(Br)c(Br)c2[nH]1` registered a Ki in [1] of 0.04 µM.
As to `Ic1c(I)c(I)c2[nH]cnc2c1I`, in assay [2], the result was Active. Moreover, the Activity in assay [3] and in [4] was 20% in each case.
For the molecule `NCCCNc1nc2c(Br)c(Br)c(Br)c(Br)c2[nH]1`, the outcome in assay [2] was Active. Moreover, in assay [5], the CC50 is under 10 µM.
For the molecule `NCCNc1nc2c(I)c(I)c(I)c(I)c2[nH]1`, in [2], the outcome was Active. Further, the CC50 in assay [5] was under 10 µM.
Consider `Cn1c(NCCN)nc2c(Br)c(Br)c(Br)c(Br)c21`, for which the outcome in assay [2] and in assay [6] was inactive. The CC50 in assay [5] is under 10 µM.
On to `NCCNc1nc2c(Br)c(Br)c(Br)c(Br)c2[nH]1`, for which the Activity result in [7] was “Dose-dependent effect”. The outcome in assay [2] and in assay [6] was Active. The CC50 in assay [5] was under 10 µM; in assay [8] it was 7.22 µM.
On to `NCCCCNc1nc2c(Br)c(Br)c(Br)c(Br)c2[nH]1`, for which the result in [2] and in [6] was inactive. Besides, in assay [5], the CC50 was under 10 µM. The Activity in [3] and in assay [4] was 20% throughout.
Take `O=C(O)CCCSc1nc2c(Br)c(Br)c(Br)c(Br)c2[nH]1`: the outcome in assay [9] and in assay [6] was inactive. The molecule also came in with an IC50 in assay [1] of 0.27 µM.
In the case of `CN(C)CCNc1nc2c(I)c(I)c(I)c(I)c2[nH]1`, the result in [2] was Active. The CC50 in [5] is under 10 µM; in [8] it was 7.37 µM.
For `Cn1c(NCCN)nc2c(I)c(I)c(I)c(I)c21`, the result in assay [2] and in [6] was inactive. In addition, the CC50 was under 10 µM in assay [5] and 4.75 µM in [8].
In the case of `CN(C)CCNc1nc2c(Br)c(Br)c(Br)c(Br)c2[nH]1`, the outcome in assay [2] was Active. The CC50 in assay [5] was under 10 µM; in assay [8], 9.37 µM. Besides, the affinity in [10] corresponds to a Ki of 0.16 µM.
Turning to `CN(C)c1nc2c(Br)c(Br)c(Br)c(Br)c2n1CC(=O)O`, the outcome in assay [9] and in assay [6] was inactive. The molecule also came in with a half-maximal inhibitory concentration (IC50) in [1] of 0.27 µM. Besides, the Ki in assay [10] came out at 0.25 µM.
As to `Brc1c(Br)c(Br)c2[nH]cnc2c1Br`, the result in [2] was Active. Moreover, the Activity in assay [3] and in [4] was 20% each time.

For the origin of these results see ChEMBL document CHEMBL2157902, “Modified tetrahalogenated benzimidazoles with CK2 inhibitory activity are active against human prostate cancer cells LNCaP in vitro” (Bioorg Med Chem, 2012).
